pIC50: −log10 of the molar value. Calls of active or inactive are those of the source. The rule behind the calls is not given here.
Tests used:
Cytochrome P450 3A4 = Cytochrome P450 3A4 (Homo sapiens, UniProt P08684); experiment: Inhibition of human recombinant CYP3A4 after 20 mins by LC/MS/MS analysis; type: ADME
Cytochrome P450 1A2 = target: T1, Cytochrome P450 1A2 (Homo sapiens, UniProt P05177); experiment: Inhibition of human recombinant CYP1A2 after 20 mins by LC/MS/MS analysis; type: ADME
T1 sequence (P05177 whole entry): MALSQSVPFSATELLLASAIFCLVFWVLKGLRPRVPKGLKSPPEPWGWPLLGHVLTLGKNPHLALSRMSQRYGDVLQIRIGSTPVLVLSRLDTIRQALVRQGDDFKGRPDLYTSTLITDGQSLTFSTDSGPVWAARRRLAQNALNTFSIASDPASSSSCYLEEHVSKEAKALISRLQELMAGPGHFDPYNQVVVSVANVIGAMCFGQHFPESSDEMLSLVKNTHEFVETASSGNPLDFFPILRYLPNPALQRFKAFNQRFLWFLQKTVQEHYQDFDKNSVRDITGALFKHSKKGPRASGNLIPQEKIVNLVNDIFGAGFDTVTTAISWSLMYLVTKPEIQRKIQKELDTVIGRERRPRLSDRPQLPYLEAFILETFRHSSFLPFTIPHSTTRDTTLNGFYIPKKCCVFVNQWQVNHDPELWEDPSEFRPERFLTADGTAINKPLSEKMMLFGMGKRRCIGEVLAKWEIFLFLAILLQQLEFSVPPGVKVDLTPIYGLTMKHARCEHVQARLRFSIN

Cytochrome P450 2C9 = Cytochrome P450 2C9 (Homo sapiens, UniProt P11712); experiment: Inhibition of human recombinant CYP2C9 after 20 mins by LC/MS/MS analysis; type: ADME
Chain of Cytochrome P450 2C9 (P11712 whole entry): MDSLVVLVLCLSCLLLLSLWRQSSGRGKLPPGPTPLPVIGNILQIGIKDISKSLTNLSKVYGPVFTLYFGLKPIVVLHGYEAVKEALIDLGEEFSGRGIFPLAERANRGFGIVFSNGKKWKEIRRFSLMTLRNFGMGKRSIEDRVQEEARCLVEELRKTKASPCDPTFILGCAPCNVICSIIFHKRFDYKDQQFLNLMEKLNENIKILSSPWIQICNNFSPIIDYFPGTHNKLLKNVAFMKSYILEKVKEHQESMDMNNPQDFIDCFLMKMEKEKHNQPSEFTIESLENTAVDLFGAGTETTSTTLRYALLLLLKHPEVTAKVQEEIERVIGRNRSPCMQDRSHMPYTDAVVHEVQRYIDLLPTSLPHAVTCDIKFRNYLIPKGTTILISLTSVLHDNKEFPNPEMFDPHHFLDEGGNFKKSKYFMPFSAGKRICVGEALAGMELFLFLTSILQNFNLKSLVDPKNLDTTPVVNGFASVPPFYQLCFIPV

A549 = experiment: Cytotoxicity against human A549 cells after 48 hrs by CellTiter-Glo assay; type: functional, cell-based; conditions: A549, 48 h
SW-620 = experiment: Cytotoxicity against human SW620 cells after 48 hrs by CellTiter-Glo assay; type: functional, cell-based; conditions: SW-620, 48 h
[1] = system: Epidermal growth factor receptor (Homo sapiens), P00533 [T790M]; experiment: Inhibition of EGFR T790M mutant (unknown origin) incubated for 5 mins prior to ATP addition measured after 30 mins by HTRF method; type: protein assay
Chain of Epidermal growth factor receptor (Homo sapiens), P00533 [T790M] (P00533 whole entry T790M): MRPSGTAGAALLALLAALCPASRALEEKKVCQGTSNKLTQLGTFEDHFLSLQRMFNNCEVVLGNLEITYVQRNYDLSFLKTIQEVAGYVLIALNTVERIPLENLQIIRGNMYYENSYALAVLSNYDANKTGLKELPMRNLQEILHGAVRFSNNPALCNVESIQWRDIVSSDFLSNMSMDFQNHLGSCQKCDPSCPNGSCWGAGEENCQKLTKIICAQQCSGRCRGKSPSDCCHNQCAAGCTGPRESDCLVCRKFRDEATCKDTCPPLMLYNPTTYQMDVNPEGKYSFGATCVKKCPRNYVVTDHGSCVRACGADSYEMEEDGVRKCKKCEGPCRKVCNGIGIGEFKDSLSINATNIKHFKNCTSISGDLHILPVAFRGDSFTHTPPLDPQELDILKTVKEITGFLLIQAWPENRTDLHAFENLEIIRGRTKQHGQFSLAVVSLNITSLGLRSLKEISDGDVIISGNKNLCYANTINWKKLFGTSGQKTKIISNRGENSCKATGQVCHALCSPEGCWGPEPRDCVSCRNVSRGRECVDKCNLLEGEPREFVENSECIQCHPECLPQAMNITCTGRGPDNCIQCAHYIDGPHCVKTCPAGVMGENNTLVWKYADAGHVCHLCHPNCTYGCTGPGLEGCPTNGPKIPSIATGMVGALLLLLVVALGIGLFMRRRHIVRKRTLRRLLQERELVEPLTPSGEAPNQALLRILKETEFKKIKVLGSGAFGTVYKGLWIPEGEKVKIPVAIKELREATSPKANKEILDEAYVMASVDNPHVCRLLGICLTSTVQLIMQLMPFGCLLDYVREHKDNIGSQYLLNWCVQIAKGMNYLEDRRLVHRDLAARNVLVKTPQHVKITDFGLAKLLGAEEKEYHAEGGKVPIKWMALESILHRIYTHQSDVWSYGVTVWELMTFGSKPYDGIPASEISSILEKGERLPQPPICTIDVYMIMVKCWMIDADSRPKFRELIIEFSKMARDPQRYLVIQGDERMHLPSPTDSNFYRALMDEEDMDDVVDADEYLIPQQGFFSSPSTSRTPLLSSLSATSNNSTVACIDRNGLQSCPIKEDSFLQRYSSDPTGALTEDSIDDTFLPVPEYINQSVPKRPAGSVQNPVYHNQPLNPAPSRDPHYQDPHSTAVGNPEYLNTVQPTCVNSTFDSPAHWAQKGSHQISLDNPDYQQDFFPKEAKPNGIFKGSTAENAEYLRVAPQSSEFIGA

K562 = experiment: Cytotoxicity against human K562 cells after 48 hrs by CellTiter-Glo assay; type: functional, cell-based; conditions: K562, 48 h
Cytochrome P450 2D6 = Cytochrome P450 2D6 (Homo sapiens, UniProt P10635); experiment: Inhibition of human recombinant CYP2D6 after 20 mins by LC/MS/MS analysis; type: ADME
Chain of Cytochrome P450 2D6 (P10635 whole entry): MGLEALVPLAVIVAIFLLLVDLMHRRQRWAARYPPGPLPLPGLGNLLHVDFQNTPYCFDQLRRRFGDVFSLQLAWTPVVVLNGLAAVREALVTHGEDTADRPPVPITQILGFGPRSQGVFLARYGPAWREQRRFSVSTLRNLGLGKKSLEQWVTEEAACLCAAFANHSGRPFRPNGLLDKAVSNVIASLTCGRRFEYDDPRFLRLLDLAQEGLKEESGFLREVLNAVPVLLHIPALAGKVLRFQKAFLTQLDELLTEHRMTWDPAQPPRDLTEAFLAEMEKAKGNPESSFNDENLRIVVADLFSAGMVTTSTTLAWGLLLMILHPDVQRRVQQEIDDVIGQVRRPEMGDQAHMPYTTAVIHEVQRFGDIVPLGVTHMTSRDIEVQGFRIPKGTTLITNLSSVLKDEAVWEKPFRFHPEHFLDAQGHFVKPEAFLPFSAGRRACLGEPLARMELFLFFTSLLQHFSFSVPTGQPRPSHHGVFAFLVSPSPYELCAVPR

[2] = target: T2, Epidermal growth factor receptor (Homo sapiens, UniProt P00533); experiment: Ratio of IC50 for wild type EGFR in human A431 cells to IC50 for wild type EGFR (unknown origin); type: cell-based; conditions: A-431
T2 sequence (P00533 whole entry): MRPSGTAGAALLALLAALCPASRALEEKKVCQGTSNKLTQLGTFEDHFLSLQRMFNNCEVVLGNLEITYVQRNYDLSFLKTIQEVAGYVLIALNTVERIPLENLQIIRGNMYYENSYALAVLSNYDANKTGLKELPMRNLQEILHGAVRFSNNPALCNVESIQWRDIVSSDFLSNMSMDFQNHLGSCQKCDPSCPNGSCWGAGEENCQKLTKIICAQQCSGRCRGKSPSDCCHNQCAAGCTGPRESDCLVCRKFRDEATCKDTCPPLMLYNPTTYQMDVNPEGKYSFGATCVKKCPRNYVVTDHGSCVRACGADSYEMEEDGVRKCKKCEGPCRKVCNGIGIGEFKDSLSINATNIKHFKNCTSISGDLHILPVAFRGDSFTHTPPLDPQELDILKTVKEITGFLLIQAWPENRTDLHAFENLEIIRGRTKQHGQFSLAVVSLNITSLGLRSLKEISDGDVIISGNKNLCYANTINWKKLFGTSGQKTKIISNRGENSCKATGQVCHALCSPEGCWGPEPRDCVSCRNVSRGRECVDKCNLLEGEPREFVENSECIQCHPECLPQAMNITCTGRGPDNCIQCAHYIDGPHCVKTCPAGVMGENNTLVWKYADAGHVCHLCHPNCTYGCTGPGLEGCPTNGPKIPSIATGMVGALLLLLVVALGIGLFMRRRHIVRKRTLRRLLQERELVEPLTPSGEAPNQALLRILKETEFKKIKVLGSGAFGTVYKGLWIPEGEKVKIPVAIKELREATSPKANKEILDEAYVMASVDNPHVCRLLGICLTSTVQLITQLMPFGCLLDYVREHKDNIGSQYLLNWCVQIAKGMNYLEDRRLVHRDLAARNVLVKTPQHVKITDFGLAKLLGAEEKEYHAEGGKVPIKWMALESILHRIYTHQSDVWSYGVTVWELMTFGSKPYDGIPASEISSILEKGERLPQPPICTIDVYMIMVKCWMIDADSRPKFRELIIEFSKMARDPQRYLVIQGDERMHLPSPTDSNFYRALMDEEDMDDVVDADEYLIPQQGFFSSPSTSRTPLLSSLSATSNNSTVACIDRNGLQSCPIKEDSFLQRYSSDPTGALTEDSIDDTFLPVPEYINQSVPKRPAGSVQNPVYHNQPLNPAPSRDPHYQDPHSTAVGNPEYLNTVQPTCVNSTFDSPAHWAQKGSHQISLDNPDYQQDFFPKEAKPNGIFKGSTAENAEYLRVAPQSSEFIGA

[3] = target: T2, Epidermal growth factor receptor; experiment: Inhibition of wild type EGFR (unknown origin) incubated for 5 mins prior to ATP addition measured after 30 mins by HTRF method
Mus musculus [4] = experiment: AUC (0 to 24 hrs) in BALB/c mouse at 10 mg/kg, po; type: ADME, organism-based, Plasma; set-up: time < 24 hr, dose 10 mg/kg, route oral; conditions: in vivo
Outline: (§1)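 Mice (12 per treatment group) received a single dose, either intravenously at 3 mg/kg or orally at 10 mg/kg. Plasma exposure was followed over 24 h to derive AUC(0–24 h) in μM·min, t1/2 and tmax in min, and Cmax in μM. Oral bioavailability (F%) was derived from the oral versus i.v. data.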

[5] = Cmax in BALB/c mouse at 10 mg/kg, po; type: ADME, organism-based; set-up: dose 10 mg/kg, route oral; conditions: in vivo; outline: as §1
A-431 = experiment: animal or person; type: functional, Homo sapiens; conditions: Mus musculus, A-431, 288 h, route oral, read-out: TGI
Mus musculus [6] = experiment: AUC (0 to 24 hrs) in BALB/c mouse at 3 mg/kg, iv; type: ADME, organism-based, Plasma; set-up: time < 24 hr, dose 3 mg/kg, route intravenous; conditions: in vivo; outline: as §1
[7] = target: T2, Epidermal growth factor receptor; conditions: A-431, at 1 µM
[8] = target: Voltage-gated inwardly rectifying potassium channel KCNH2 (Homo sapiens, UniProt Q12809); experiment: Inhibition of human ERG channel by patch clamp assay
Chain of Voltage-gated inwardly rectifying potassium channel KCNH2 (Q12809 whole entry): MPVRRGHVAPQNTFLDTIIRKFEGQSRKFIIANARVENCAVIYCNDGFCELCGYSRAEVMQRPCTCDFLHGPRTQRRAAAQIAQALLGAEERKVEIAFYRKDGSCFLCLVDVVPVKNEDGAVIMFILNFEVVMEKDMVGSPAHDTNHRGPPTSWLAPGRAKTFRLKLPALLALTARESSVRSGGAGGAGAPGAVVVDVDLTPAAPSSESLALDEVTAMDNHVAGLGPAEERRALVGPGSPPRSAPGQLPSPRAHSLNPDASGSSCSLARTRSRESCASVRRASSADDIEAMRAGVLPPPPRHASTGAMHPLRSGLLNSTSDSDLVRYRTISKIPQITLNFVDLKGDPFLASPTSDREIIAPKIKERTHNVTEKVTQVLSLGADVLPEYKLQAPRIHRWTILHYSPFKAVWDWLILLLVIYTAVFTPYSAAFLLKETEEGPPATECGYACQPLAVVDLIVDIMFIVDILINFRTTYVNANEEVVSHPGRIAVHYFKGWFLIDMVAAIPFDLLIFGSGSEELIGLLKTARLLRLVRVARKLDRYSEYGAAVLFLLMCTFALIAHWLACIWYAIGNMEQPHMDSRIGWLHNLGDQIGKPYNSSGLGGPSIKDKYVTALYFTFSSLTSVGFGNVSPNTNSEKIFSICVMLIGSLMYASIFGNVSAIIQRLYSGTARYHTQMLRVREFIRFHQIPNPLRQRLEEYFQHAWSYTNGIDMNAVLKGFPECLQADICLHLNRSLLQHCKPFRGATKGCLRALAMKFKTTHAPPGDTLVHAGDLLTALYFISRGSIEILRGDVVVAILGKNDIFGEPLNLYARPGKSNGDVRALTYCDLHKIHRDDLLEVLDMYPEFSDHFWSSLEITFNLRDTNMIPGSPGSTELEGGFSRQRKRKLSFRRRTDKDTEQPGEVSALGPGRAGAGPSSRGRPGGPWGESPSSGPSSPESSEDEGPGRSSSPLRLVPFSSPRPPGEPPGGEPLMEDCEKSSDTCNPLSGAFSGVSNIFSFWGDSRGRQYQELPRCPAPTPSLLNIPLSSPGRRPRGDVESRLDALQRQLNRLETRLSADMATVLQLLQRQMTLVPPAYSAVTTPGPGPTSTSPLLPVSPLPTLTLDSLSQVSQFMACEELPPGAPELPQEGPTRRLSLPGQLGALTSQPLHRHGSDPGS

Mus musculus [9] = experiment: Toxicity in nude mouse xenografted with human A431 cells assessed as mortality at 200 mg/kg/day, po qd after 12 days; type: organism-based, A-431; set-up: route oral; conditions: in vivo, 288 h
Outline: (§2)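 A431 xenograft; dosing began once tumours reached 50–150 mm³. Mice randomized, n = 6/group, given test agent, gefitinib reference or vehicle by oral gavage once daily at 200 mg/kg/day. Body weight and tumour volume recorded twice weekly; mortality and weight loss noted over treatment (tumour mass read on days 0, 4, 7, 10, 12).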

[10] = Half life in BALB/c mouse at 10 mg/kg, po; type: ADME, organism-based; set-up: dose 10 mg/kg, route oral; conditions: in vivo; outline: as §1
Mus musculus [11] = experiment: Oral bioavailability in BALB/c mouse at 10 mg/kg; type: ADME, organism-based; conditions: in vivo; outline: as §1
[12] = Tmax in BALB/c mouse at 10 mg/kg, po; type: ADME, organism-based; set-up: dose 10 mg/kg, route oral; conditions: in vivo; outline: as §1
Mus musculus [13] = experiment: Toxicity in nude mouse xenografted with human A431 cells assessed as weight loss at 200 mg/kg/day, po qd after 12 days; type: organism-based, A-431; set-up: route oral; conditions: in vivo, 288 h; outline: as §2
[14] = Half life in BALB/c mouse at 3 mg/kg, iv; type: ADME, organism-based; set-up: dose 3 mg/kg, route intravenous; conditions: in vivo; outline: as §1
[15] = Cmax in BALB/c mouse at 3 mg/kg, iv; type: ADME, organism-based; set-up: dose 3 mg/kg, route intravenous; conditions: in vivo; outline: as §1
[16] = Tmax in BALB/c mouse at 3 mg/kg, iv; type: ADME, organism-based; set-up: dose 3 mg/kg, route intravenous; conditions: in vivo; outline: as §1

Chain of Cytochrome P450 3A4 (P08684 whole entry): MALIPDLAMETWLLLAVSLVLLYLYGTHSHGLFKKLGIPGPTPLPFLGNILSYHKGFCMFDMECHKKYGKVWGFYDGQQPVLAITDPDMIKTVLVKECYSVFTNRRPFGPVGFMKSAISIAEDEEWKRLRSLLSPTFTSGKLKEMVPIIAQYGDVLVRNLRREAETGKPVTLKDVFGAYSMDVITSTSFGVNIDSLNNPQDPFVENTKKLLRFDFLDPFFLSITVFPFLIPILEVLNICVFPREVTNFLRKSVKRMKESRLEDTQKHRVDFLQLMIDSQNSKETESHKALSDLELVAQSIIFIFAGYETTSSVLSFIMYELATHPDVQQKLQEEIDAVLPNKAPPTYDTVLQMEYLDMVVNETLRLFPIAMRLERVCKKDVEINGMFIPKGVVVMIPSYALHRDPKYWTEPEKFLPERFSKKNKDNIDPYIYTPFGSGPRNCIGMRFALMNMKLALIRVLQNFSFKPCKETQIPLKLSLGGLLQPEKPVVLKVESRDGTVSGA

## CN(C)C/C=C/C(=O)N1CCOc2cc3ncnc(Nc4ccc(OCc5cccc(F)c5)c(Cl)c4)c3cc21
Cytochrome P450 3A4
  pIC50: < 5.00
Cytochrome P450 1A2
  pIC50: < 5.00
Cytochrome P450 2C9
  pIC50: < 5.00
A549
  pIC50: < 5.00
SW-620
  pIC50: 5.21
[1]
  inhibition: Active
K562
  pIC50: < 5.00
Cytochrome P450 2D6
  pIC50: < 5.00

## Fc1ccc(Nc2ncnc3cc4c(cc23)NCCO4)cc1Cl
[2]
  Ratio IC50: 20000
[3]
  pIC50: 8.89

## CN(C)C/C=C/C(=O)N1CCOc2cc3ncnc(Nc4ccc(F)c(Cl)c4)c3cc21
Mus musculus [4]
  AUC: 133 µM·min
[5]
  Cmax: 360 nM
A-431
  inhibition in vivo at 200 mg/kg/day: 66.8%
Mus musculus [6]
  AUC: 25.4 µM·min
[7]
  inhibition: Active
Cytochrome P450 3A4
  pIC50: < 5.00
Cytochrome P450 1A2
  pIC50: < 5.00
[8]
  pIC50: < 5.00
Cytochrome P450 2C9
  pIC50: < 5.00
A549
  pIC50: < 5.00
SW-620
  pIC50: 4.60
Mus musculus [9]
  Activity: Non-toxic
[1]
  inhibition: Active
K562
  pIC50: < 5.00
[10]
  half-life: 9.13 h
Mus musculus [11]
  F: 26.1%
[12]
  Tmax: 0.75 h
Cytochrome P450 2D6
  pIC50: < 5.00
Mus musculus [13]
  Activity: Non-toxic
[14]
  half-life: 12.7 h
[15]
  Cmax: 290 nM
[16]
  Tmax: 2 min

## COc1cc2ncnc(Nc3ccc(F)c(Cl)c3)c2cc1OCCCN1CCOCC1 [GEFITINIB]
Mus musculus [9]
  Activity: Non-toxic
Mus musculus [13]
  Activity: Non-toxic
